According to ChEMBL document CHEMBL4823323, “Monocyclic Nitro-heteroaryl Nitrones with Dual Mechanism of Activation: Synthesis and Antileishmanial Activity” (ACS Med Chem Lett, 2021):
Active and inactive are the calls of the source. No cut-off for these calls is given here.

How the values were obtained:
Leishmania donovani [1] = assay: Antileishmanial activity against wild type Leishmania donovani promastigotes incubated for 72 hrs by resazurin dye based assay; assay type: functional, organism-based
Summary of the method: (§1)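 IC50 is the mean ± standard error of three independent experiments, each run in triplicate.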

[2] = Cytotoxicity against BALB/c mouse peritoneal macrophages assessed as reduction in cell viability incubated for 72 hrs by resazurin dye based fluorescence assay; parameters: species or system Peritoneal macrophage
Summary of the method: (§2)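 CC50 values are means of three independent experiments, each in triplicate, ± standard error; selectivity index taken as macrophage CC50 divided by intracellular amastigote EC50.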

Leishmania amazonensis [3] = assay: Antileishmanial activity against Leishmania amazonensis MHOM/BR/77/LTB 0016 promastigotes assessed as inhibition of parasite growth incubated for 72 hrs by resazurin dye based assay; assay type: functional, organism-based; settings: MHOM/BR/77/LTB 0016, 72 h
Summary of the method: (§3)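 Values are averages of three independent experiments run in triplicate ± standard error.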

Leishmania amazonensis [4] = assay: Antileishmanial activity against intracellular Leishmania amazonensis MHOM/BR/77/LTB 0016 amastigotes infected in BALB/c mouse peritoneal macrophage assessed as reduced parasite growth incubated for 72 hrs by PANOTIC staining based assay; assay type: functional, organism-based; settings: MHOM/BR/77/LTB 0016, Peritoneal macrophage; summary of the method: as §3
Leishmania infantum [5] = assay: Antileishmanial activity against Leishmania infantum MHOM/MA/67/ITMAP-263 promastigotes assessed as inhibition of parasite growth incubated for 72 hrs by resazurin dye based assay; assay type: functional, organism-based; settings: MHOM/MA/67/ITMAP-263, 72 h; summary of the method: as §3
Leishmania infantum [6] = assay: Antileishmanial activity against intracellular Leishmania infantum MHOM/MA/67/ITMAP-263 amastigotes infected in BALB/c mouse peritoneal macrophage assessed as reduced parasite growth incubated for 72 hrs by PANOTIC staining based assay; assay type: functional, organism-based; settings: MHOM/MA/67/ITMAP-263, Peritoneal macrophage; summary of the method: as §3
Leishmania donovani [7] = assay: Antileishmanial activity against Leishmania donovani LdBOB derived from MHOM/SD/62/1 S-CL2D promastigotes overexpressing NTR1 incubated for 72 hrs by resazurin dye based assay; assay type: functional, organism-based; summary of the method: as §1
Leishmania donovani [8] = assay: Selectivity index, ratio of IC50 for antileishmanial activity against wild type Leishmania donovani promastigotes to IC50 for antileishmanial activity against Leishmania donovani LdBOB derived from MHOM/SD/62/1 S-CL2D promastigotes overexpressing NTR1; assay type: functional
Leishmania donovani [9] = assay: Antileishmanial activity against Leishmania donovani LdBOB derived from MHOM/SD/62/1 S-CL2D promastigotes overexpressing NTR2 incubated for 72 hrs by resazurin dye based assay; assay type: functional, organism-based; summary of the method: as §1
Leishmania donovani [10] = assay: Selectivity index, ratio of IC50 for antileishmanial activity against wild type Leishmania donovani promastigotes to IC50 for antileishmanial activity against Leishmania donovani LdBOB derived from MHOM/SD/62/1 S-CL2D promastigotes overexpressing NTR2; assay type: functional
[11] = Selectivity index, ratio of CC50 for cytotoxicity against BALB/c mouse peritoneal macrophages assessed as reduction in cell viability incubated for 72 hrs by resazurin dye based fluorescence assay to IC50 for antileishmanial activity against intracellular Leishmania amazonensis MHOM/BR/77/LTB 0016 amastigotes infected in BALB/c mouse peritoneal macrophage; assay type: toxicity; settings: read-out: Selectivity Index; summary of the method: as §2
[12] = Selectivity index, ratio of CC50 for cytotoxicity against BALB/c mouse peritoneal macrophages assessed as reduction in cell viability incubated for 72 hrs by resazurin dye based fluorescence assay to IC50 for antileishmanial activity against intracellular Leishmania infantum MHOM/MA/67/ITMAP-263 amastigotes infected in BALB/c mouse peritoneal macrophage; assay type: toxicity; settings: read-out: Selectivity Index; summary of the method: as §2
Peritoneal macrophage = assay: Induction of ROS production in mouse peritoneal macrophages at EC50 concentration measured upto 4 hrs by H2DCFDA probe based fluorescence analysis; assay type: functional, cell-based; settings: time hrs <=4
Summary of the method: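 Murine peritoneal macrophages incubated 4 h with 0.5×, 1× and 2× EC50 of compounds (concentrations taken from the anti-promastigote assay); ROS quantified with H2DCFDA; means ± SD, n=3.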

Leishmania amazonensis [13] = assay: Induction of ROS production in Leishmania amazonensis promastigotes measured by H2DCFDA probe based fluorescence analysis; assay type: functional; settings: time hrs <=4
Summary of the method: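 L. amazonensis promastigotes exposed to compounds at concentrations based on the anti-promastigote EC50, with ROS followed kinetically over 4 h using H2DCFDA fluorescence; means ± SD, n=3.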

[14] = Electrochemical behavior of the compound in aprotic medium assessed as redox potential using glassy carbon electrode by cyclic voltammetry analysis; assay type: physicochemical
[15] = Aqueous solubility of the compound at pH 7.4 measured after 24 hrs by UHPLC-HRMS analysis; assay type: physicochemical; settings: buffer
[16] = Chemical stability of the compound assessed as degradation product at pH 7 measured after 240 mins; assay type: physicochemical; settings: buffer, pH 7, 4 h
[17] = Chemical stability of the compound assessed as degradation product at pH 2 measured after 240 mins; assay type: physicochemical; settings: buffer, pH 2, 4 h
[18] = Stability in pooled mouse plasma at pH 7.4 assessed as parent compound remaining incubated for 240 mins by LC/MS/MS analysis; assay type: ADME, cell-free; settings: pH 7.4, 4 h
[19] = Metabolic stability in human liver S9 fraction assessed as drug recovery at pH 7.4 in the presence of NADPH cofactor measured upto 60 mins by LC/MS/MS analysis; assay type: ADME, subcellular; settings: s9, pH 7.4, 1 h
Leishmania infantum [20] = assay: Antileishmanial activity in Leishmania infantum promastigotes intraperitoneally infected in BALB/c mouse assessed as reduced parasite load in spleen at 50 mg/kg, po twice a day followed by omeprazole administration 1 hr prior to test compound administration for 5 consecutive days relative to control; assay type: functional; parameters: scale not given: the % may be the effect or the level left; settings: time 5 day
Summary of the method: (§4)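 BALB/c mice (n=5) infected intraperitoneally with 1 × 10^8 L. infantum promastigotes; treatment began seven days post-infection. Oral omeprazole 10mg given 1 h before each oral dose of test compound (25, 50, 100 mg/kg) every 12 h for five consecutive days. Controls received vehicle or miltefosine 22mg/kg twice daily. Spleen and liver parasite load estimated by limiting dilution.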

Leishmania infantum [21] = assay: Antileishmanial activity in Leishmania infantum promastigotes intraperitoneally infected in BALB/c mouse assessed as reduced parasite load in spleen at 100 mg/kg, po twice a day followed by omeprazole administration 1 hr prior to test compound administration for 5 consecutive days relative to control; assay type: functional; parameters: scale not given: the % may be the effect or the level left; settings: time 5 day; summary of the method: as §4
Leishmania infantum [22] = assay: Antileishmanial activity in Leishmania infantum promastigotes intraperitoneally infected in BALB/c mouse assessed as reduced parasite load in liver at 25 to 100 mg/kg, po twice a day followed by omeprazole administration 1 hr prior to test compound administration for 5 consecutive days relative to control; assay type: functional; parameters: scale not given: the % may be the effect or the level left; settings: dose 25-100 mg/kg, time 5 day; summary of the method: as §4

Row | SMILES | IC50 (Leishmania donovani [1]) | CC50 at 72 h [2] | IC50 (Leishmania amazonensis [3]) | IC50 (Leishmania amazonensis [4]) | IC50 (Leishmania infantum [5]) | IC50 (Leishmania infantum [6]) | IC50 (Leishmania donovani [7]) | Ratio IC50 (Leishmania donovani [8]) | IC50 (Leishmania donovani [9]) | Ratio IC50 (Leishmania donovani [10]) | selectivity ratio at 72 h [11] | selectivity ratio at 72 h [12] | Activity (Peritoneal macrophage) | Activity (Leishmania amazonensis [13]) | Activity [14] | also measured
1 | O=[N+]([O-])c1ccc(/C=[N+](\[O-])Cc2ccccc2)s1 | 410 nM | 18500 nM | 1500 nM | 5420 nM | 1510 nM | 7180 nM | 300 nM | 1.3 | 760 nM | 0.53 | 3.4 | 2.6 | – | – | – | –
2 | CCCCCCCCCCCCCCCCOP(=O)([O-])OCC[N+](C)(C)C [MILTEFOSINE] | – | 96500 nM | 7010 nM | 3400 nM | 9810 nM | 500 nM | – | – | – | – | 28 | 193 | – | – | – | –
3 | CC(C)(C)/[N+]([O-])=C/c1ccc([N+](=O)[O-])o1 | 870 nM | 108000 nM | 1990 nM | 2760 nM | 360 nM | 19 nM | 50 nM | 17 | 40 nM | 21 | 39 | 5670 | inactive | inactive | -0.67 V | –
4 | O=Cc1ccc([N+](=O)[O-])o1 | – | 27800 nM | 25200 nM | > 57900 nM | 25700 nM | – | – | – | – | – | < 0.5 | – | – | – | -0.38 V | –
5 | O=[N+]([O-])c1ccc(/C=[N+](\[O-])Cc2ccccc2)o1 | 990 nM | 31900 nM | 210 nM | 2040 nM | 220 nM | 4490 nM | 1220 nM | 0.81 | 1330 nM | 0.74 | 15.6 | 5.7 | – | – | – | –
6 | O=Cc1ccc([N+](=O)[O-])cc1 | – | – | > 100000 nM | – | > 100000 nM | – | – | – | – | – | – | – | – | – | -0.58 V | –
7 | CC(C)(C)/[N+]([O-])=C/c1ccc([N+](=O)[O-])s1 | 4550 nM | 29800 nM | 11300 nM | – | 13300 nM | – | 270 nM | 17 | 310 nM | 18 | – | – | inactive | inactive | -0.64 V | –
8 | C/[N+]([O-])=C/c1ccc([N+](=O)[O-])o1 | 1160 nM | 49900 nM | 9370 nM | 1070 nM | 880 nM | 170 nM | 30 nM | 38 | 190 nM | 6.1 | 47 | 295 | inactive | inactive | -0.62 V | solubility at 24 h [15]: > 10 µM; Drug degradation [16]: > 25%; Drug degradation [17]: 40%; Stabilty [18]: Stable; Stabilty [19]: Stable; Activity (Leishmania infantum [20]): 76.6%; Activity (Leishmania infantum [21]): 95%; Activity (Leishmania infantum [22]): >75%
9 | O=Cc1ccc([N+](=O)[O-])s1 | – | 6250 nM | 5110 nM | > 11500 nM | 1390 nM | – | – | – | – | – | < 0.5 | – | – | – | – | –
